# Reference: publication PMC8866227 (Clinical Cancer Research, 2021)
# Like-named read-outs stand apart in the source and are kept apart here.
# Experiments:
# [1] = system: CCL2-directed migration of canine PBMCs; format: cell-based
# THP-1 cells = experiment: Transwell THP-1 monocyte migration to human OS cell line conditioned media; format: cell-based; conditions: 1 hour pretreatment, 10 μg/mL losartan
# Outline: (§1)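 Four human (THP-1, human PBMC) or four canine (canine PBMC) OS cell lines, kept in DMEM/10% FBS at 37°C and 5% CO2, supplied conditioned media as chemoattractant in transwell migration assays. Wells were run in technical triplicate or quadruplicate. […] Results are mean ± SD, one-way ANOVA with Tukey.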
# human PBMCs [2] = experiment: Transwell human PBMC migration to human OS cell line conditioned media; format: cell-based; conditions: 1 hour pretreatment, 10 μg/mL losartan
# Outline: as §1
# [3] = Losartan plasma pharmacokinetics in dogs; format: in vivo, dog; conditions: for AUC(0-t) / Cmax: dog, plasma, po
# [4] = system: CCL2-directed monocyte migration; experiment: Ex vivo CCL2-directed monocyte migration of PBMCs from treated dogs; format: in vivo, dog; conditions: for dogs with reduction of CCL2-mediated ex vivo monocyte migration from baseline: 10 mg/kg cohort
# Outline: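 Blood was drawn at baseline and at rechecks (days 7, 14, 28 in the 10 mg/kg cohort) and ACK-lysed within 1 h. Fresh PBMCs were assayed immediately for CCL2-directed transwell migration. Chemotactic index is the fold-change over negative-control wells, expressed as % of week 0.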
# CCL2 = experiment: Plasma CCL2 concentration in treated dogs by ELISA; format: in vivo, dog; conditions: for dogs with posttreatment increases in plasma CCL2 / mean increase in plasma CCL2 above baseline: 10 mg/kg cohort
# human PBMCs [5] = experiment: RNA-seq differential gene expression of losartan-treated human PBMCs; format: cell-based; conditions: losartan 10 μg/mL 24 h vs control
# Outline: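 PBMCs from healthy male and female donors were Ficoll-isolated from EDTA blood and plated at 3e6/mL in RPMI, 10% FBS, penicillin/streptomycin and L-glutamine. […] Extracted RNA was sequenced. Counts were RUVr-normalized, differential expression was called by limma-voom/edgeR, and GSEA was run.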
# human PBMCs [6] = experiment: Gene Set Enrichment Analysis; format: cell-based; conditions: losartan treated vs control PBMCs
# [7] = system: peripheral blood myeloid cells; experiment: Peripheral blood total myeloid cell counts; format: in vivo, dog; conditions: week 4 posttreatment, low- and high-dose cohorts combined n=19
# TGFβ = experiment: Serum TGF-β concentrations in treated dogs; format: in vivo, dog; conditions: high losartan dose 10 mg/kg + toceranib
# [8] = Systolic blood pressure monitoring in treated dogs; format: in vivo, dog; conditions: 1 and 10 mg/kg cohorts, repeated blood pressure measurements
# lung metastatic burden = conditions: cited from earlier work
# CCL2–CCR2 signaling = conditions: independent of AT1R; cited from earlier work
# [9] = system: lung metastatic osteosarcoma; experiment: Clinical response; format: in vivo, dog; conditions: single agent toceranib, dogs with metastatic OS
smiles,measurement,setting,value
CCCCc1nc(Cl)c(CO)n1Cc1ccc(-c2ccccc2-c2nn[nH]n2)cc1 [losartan],"CCL2-directed migration of canine PBMCs, % of untreated positive control wells",[1]; losartan 100 ng/mL in vitro,42%
same,"CCL2-directed migration of canine PBMCs, % of untreated positive control wells",[1]; losartan 10 μg/mL in vitro,12%
same,THP-1 migration to OS conditioned media,THP-1 cells,significant inhibited
same,human PBMC migration to OS conditioned media,human PBMCs [2],significant inhibited
same,mean plasma concentration,"[3]; 1 mg/kg oral cohort, OS dogs, ~6 h post dose",6.8 ng/mL
same,AUC(0-t),[3]; 2.5 mg/kg,303 ng·h/mL
same,Cmax,[3]; 2.5 mg/kg,76.7 ng/mL
same,AUC(0-t),[3]; 10 mg/kg,1580 ng·h/mL
same,Cmax,[3]; 10 mg/kg,509 ng/mL
same,CCL2-mediated ex vivo monocyte migration following treatment,"[4]; 1 mg/kg losartan cohort (+ toceranib), OS dogs",unexpectedly increased
same,dogs with reduction of CCL2-mediated ex vivo monocyte migration from baseline,[4]; week 1,7 of 14
same,dogs with reduction of CCL2-mediated ex vivo monocyte migration from baseline,[4]; week 2,8 of 15
same,dogs with reduction of CCL2-mediated ex vivo monocyte migration from baseline,[4]; week 4,7 of 11
same,dogs with increases in plasma CCL2,"CCL2; 1 mg/kg cohort, 2 weeks posttreatment",five of six
same,dogs with posttreatment increases in plasma CCL2,CCL2; week 2,12 of 15
same,mean increase in plasma CCL2 above baseline,CCL2; week 2,149.4%
same,dogs with posttreatment increases in plasma CCL2,CCL2; week 4,11 of 12
same,mean increase in plasma CCL2 above baseline,CCL2; week 4,186.3%
same,genes downregulated,human PBMCs [5],27 genes
same,genes upregulated,human PBMCs [5],32 genes
same,pathways significantly (Padj < 0.05) downregulated by GSEA,human PBMCs [6],409 pathways
same,total peripheral blood myeloid cells (combined monocyte and neutrophil counts),[7],significant reduction
same,serum TGFβ posttreatment,TGFβ,no posttreatment changes
same,hypotension associated with losartan treatment,[8],no dogs experienced any significant hypotension
same,lung metastatic burden in mice,lung metastatic burden,significantly reduced
same,"monocyte recruitment, noncompetitive inhibition of CCL2–CCR2 signaling induced ERK1/2 activation",CCL2–CCR2 signaling,potently inhibits
"Cc1[nH]c(/C=C2\C(=O)Nc3ccc(F)cc32)c(C)c1C(=O)NCCN1CCCC1 [toceranib, toceranib phosphate]","Clinical benefit rate (SD, PR, and CR)",[9],18%
same,"Progression-free survival, range",[9],7 to 176 days
